Assay outcomes: PubChem, several laboratories
Thrombin inh: thrombin (human) inhibition | inhibition, % at 5 µM | 0.26% of 220,000 active | alpha-thrombin, Boc-VPR-AMC fluorogenic substrate cleavage;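 active = inhibition at or above 40%; inactive = inhibition below 40%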
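System – human alpha-thrombin protein · Reagent – Boc-VPR-AMC substrate, 15 µM final · Compound – 5 µM single dose in 0.2% DMSO · Schedule – reaction at room temperature · Technique – AMC fluorescence at 355 nm excitation and 460 nm emission · Read-out basis – % inhibition relative to enzyme controls and enzyme-free blanks · Control set – no-compound enzyme wells and no-enzyme blanks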
KLK5 inh: blocks human kallikrein 5 protease activity. recombinant hK5, fluorogenic AMC substrate cleavage. inhibition, % at 5 µM. 0.59% of 210,000 active;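 active = inhibition of 40% or more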
FXIIa inh 1536: blocks human coagulation factor XIIa protease activity; P00748; purified FXIIa, Boc-QGR-AMC fluorogenic substrate, 2 h; inhibition, % at 5 µM; 0.3% of 220,000 active; AID 800; in the data active = inhibition above about 40%
FXIa inh 1536: factor XIa (human) inhibition | 0.14% of 220,000 active | purified FXIa, Boc-Glu-Ala-Arg-AMC fluorogenic substrate | inhibition, % at 5 µM | AID 798 | P03951;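 active = inhibition of at least 40%; inactive = inhibition below 40%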;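 note: fluorescence of freed AMC excited at 355 nm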
Wee1 stabilizer: inhibitors of human Wee1 degradation. P30291. HeLa Luc-Wee1K328M stability, luciferase luminescence; 100% = proteasome inhibitor MG132 effect. reporter increase, % at 5 µM. 1.2% of 220,000 active. AID 1321;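 active = activation above the mean of all tested compounds plus 3 SD, set per screening run, cut at about 8.8% in these data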;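 note: cells exposed to compound for 20 h before luminescence read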
Each line names hits and unclear results; the compound was inactive in the other large screens. Compounds with a hit are over-represented: about 2.2% of the library has one in this group of screens.

Cc1ccc(C2(c3noc(CN(C)Cc4cccnc4)n3)CCCC2)cc1	none (no result: KLK5 inh)
COC(=O)C1=C(C)NC2=C(C(=O)CC(C)(C)C2)C1c1cnn(C)c1C (stereo not given)	none
CCCCC(=O)Nc1cc(C(=O)NCCc2ccccc2)ccc1Cl	KLK5 inh 63
Cc1cc(NS(=O)(=O)c2ccc(NC(=O)CSc3nnc(-c4ccco4)n3N)cc2)nc(C)n1	Thrombin inh 61.9
Cc1cc(C)c(S(=O)(=O)ON2C(=O)c3ccccc3C2=O)cc1C	Thrombin inh 56, FXIa inh 1536 72
COC(=O)/C=c1/sc2n(c1=O)CCN=2	Wee1 stabilizer 9.2
O=C(Cc1ccccc1)NC(NC(=S)Nc1cc(Cl)ccc1Cl)C(Cl)(Cl)Cl (stereo not given)	FXIIa inh 1536 103
O=C1C=CC(=O)N1c1ccc(Sc2ccc([N+](=O)[O-])cc2)cc1	Wee1 stabilizer 16.1
Cc1ccc(Nc2nc(N)nc(CN3CCc4ccccc4C3)n2)cc1	none
CCC(=O)Nc1cccc(-c2nnc(SCC(=O)c3ccccc3)n2C)c1	none
Cn1cnc2c(=O)[nH]cc([N+](=O)[O-])c21	none
COc1ccccc1N1CCN(C/C(O)=C(\C#N)c2nc(-c3ccccc3)cs2)CC1	FXIIa inh 1536 43
Cc1ccc(C(=O)NC(C)CCc2ccccc2)cc1[N+](=O)[O-] (stereo not given)	Wee1 stabilizer 11
Cc1ccc(-c2cccc(OC(=O)c3ccccc3F)c2)cc1	none
CCn1c(CSCc2ccccc2)n[nH]c1=S	Wee1 stabilizer 9.1
CCOCCCNC(=O)/C(C#N)=C/c1cc(OC)c(O)c([N+](=O)[O-])c1	none
COc1ccc(S(=O)(=O)NCCOc2cccc3cccnc23)cc1OC	FXIa inh 1536 42.1
COCCCNC(=O)CC1Oc2ccccc2NC1=O (stereo not given)	KLK5 inh 56
COC(=O)c1nc(NC(=O)c2ccccc2Cl)n[nH]1	KLK5 inh 48, FXIIa inh 1536 82 (no result: Thrombin inh)
Nc1c(C2=NCCO2)nnn1Cc1ccccc1	Wee1 stabilizer 9.2
CN(c1cccc(NC(=O)CN(c2cccc(Cl)c2)S(=O)(=O)c2ccc(Cl)cc2)c1)S(C)(=O)=O	none
COc1ccc(Cl)cc1N(CC(=O)NCC(C)C)S(=O)(=O)c1ccc(C)c([N+](=O)[O-])c1	none
CCCCc1cc(=O)oc2c(C)c(OCc3nn[nH]n3)ccc12	none
Cc1cc(C)c(C)c(S(=O)(=O)ON2C(=O)c3ccccc3C2=O)c1C	FXIIa inh 1536 53, FXIa inh 1536 72
CC/C(=N\NC(=O)c1ccc(-c2ccccc2)cc1)C12CC3CC(CC(C3)C1)C2	none
CC1=C(C(=O)OCCOc2ccccc2)C(c2ccsc2)NC(=O)N1C (stereo not given)	FXIa inh 1536 54.0
O=C(CN1CCCCCCC1)N/N=C/c1ccc(F)cc1F	Wee1 stabilizer 9.6
CC(C)C(=O)Nc1cccc(-c2cn3ccccc3n2)c1	none
Nc1nc(CSC(=S)N2CCCCC2)nc(Nc2ccccc2)n1	KLK5 inh 67
O=C1CSC(c2cn(-c3ccccc3)nc2-c2cc3ccccc3o2)N1Cc1ccccc1 (stereo not given)	none
CCOC(=O)Cn1cncc1-c1ccc([N+](=O)[O-])cc1	none
CN(C)C(=O)c1c2c(nc3ccccc13)CCCC2	none
CCn1ncc(Cl)c1C(=O)Nc1cc([N+](=O)[O-])ccc1OC	none
O=C(Nc1cccnc1)c1ccccc1O	none
CC1(C)C2CC=C(/C=N/n3cnnc3)C1C2 (stereo not given)	FXIIa inh 1536 49
O=C(Cc1ccc(Br)cc1)N1CCN(c2ccccc2O)CC1	none
CC1CCN(c2nc3ccccc3nc2C(C#N)C(=O)OC2CCCCC2)CC1 (stereo not given)	Wee1 stabilizer 12
COc1ccc(OC)c(NC(=O)COC(=O)/C=C/c2ccc(Cl)cc2)c1	none
COc1ccc(-n2ncc3c(NCc4ccccn4)ncnc32)cc1	FXIIa inh 1536 44
CC(C)NC(=O)c1cc2c(s1)CCCC2	Wee1 stabilizer 8.9
CCN1/C(=C2\OC(=S)N(C)C2=O)Sc2ccccc21	none
CCNC(=O)NC(=O)COC(=O)CCCSc1nc2ccccc2s1	none
